Like-named read-outs stand apart in the source and are kept apart here. One block for each compound: values may come before it.
Experiments:
[1] = tested on: sPLA2 activity in HepG2 cells; assay: sPLA2 activity inhibition in HepG2 cells; assay type: cell-based; conditions: Homo sapiens, HepG2, read-out: sPLA2 activity inhibition IC50
[2] = Pharmacokinetics in mouse; conditions: in vivo, iv, 10 μmol/kg
[3] = Toxicological profile in animals; assay type: in vivo; conditions: rats, dogs, and cynomolgus monkeys
[4] = tested on: cynomolgus monkey plasma sPLA2; assay: In vitro sPLA2 inhibition in cynomolgus monkey plasma; assay type: biochemical; conditions: read-out: ICu,50
Pharmacokinetics in rat = conditions: in vivo, iv, 2 μmol/kg
Pharmacokinetics in dog = conditions: in vivo, iv, 1 μmol/kg
[5] = tested on: human plasma sPLA2 activity; assay: Human plasma sPLA2 inhibition assay; assay type: biochemical
Method in brief: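 Inhibition of endogenous sPLA2 activity in human plasma, run by a previously established protocol. The plasma IC50 is converted to an unbound value: IC50 × Fu/100, where Fu = 100 − human plasma protein binding (%). Values are means of at least two experiments, with experimental error within 20% of the value.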

sPLA2-IIa [6] = target: T1, sPLA2-IIa (Homo sapiens, UniProt P14555); assay: Ligand efficiency / ligand lipophilicity efficiency from sPLA2-IIa IC50; conditions: pIC50 (sPLA2-IIa) – logD
T1 sequence (P14555 21-144): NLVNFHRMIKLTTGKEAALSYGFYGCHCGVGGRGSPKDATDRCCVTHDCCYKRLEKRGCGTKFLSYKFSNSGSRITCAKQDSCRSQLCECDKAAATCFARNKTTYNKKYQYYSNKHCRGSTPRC

sPLA2-IIa [7] = target: T1, sPLA2-IIa; assay: sPLA2 inhibition assay using phosphatidylcholine as substrate; assay type: biochemical; conditions: for increase in affinity/potency compared to 1: sPLA2-IIa, relative to compound 1
IKs = IKs (Homo sapiens, UniProt P51787); assay: IonWorks patch clamp, CHO cells expressing IKs; assay type: cell-based
IKs, sequence (P51787 whole entry): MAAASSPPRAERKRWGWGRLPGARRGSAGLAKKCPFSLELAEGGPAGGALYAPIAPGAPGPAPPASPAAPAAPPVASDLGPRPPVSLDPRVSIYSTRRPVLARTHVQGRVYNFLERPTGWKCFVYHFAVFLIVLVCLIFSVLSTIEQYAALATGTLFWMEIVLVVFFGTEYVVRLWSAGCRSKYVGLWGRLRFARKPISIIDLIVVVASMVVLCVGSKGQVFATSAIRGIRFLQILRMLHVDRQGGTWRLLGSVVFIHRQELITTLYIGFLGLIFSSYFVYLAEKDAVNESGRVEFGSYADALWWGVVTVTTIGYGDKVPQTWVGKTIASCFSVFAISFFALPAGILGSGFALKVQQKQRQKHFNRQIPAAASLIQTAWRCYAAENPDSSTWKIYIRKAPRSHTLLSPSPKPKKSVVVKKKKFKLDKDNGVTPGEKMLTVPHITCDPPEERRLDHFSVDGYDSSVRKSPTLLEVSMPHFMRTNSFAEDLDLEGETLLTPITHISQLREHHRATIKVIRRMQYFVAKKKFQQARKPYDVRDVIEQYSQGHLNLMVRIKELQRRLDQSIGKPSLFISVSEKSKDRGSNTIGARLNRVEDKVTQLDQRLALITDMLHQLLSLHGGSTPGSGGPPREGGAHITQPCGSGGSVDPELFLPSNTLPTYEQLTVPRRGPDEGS

human OATP1B1 = target: T2, human OATP1B1 (Homo sapiens, UniProt Q9Y6L6); assay: Inhibition of pivastatin uptake to HEK293 cells transfected with human OATP1B1; assay type: cell-based
T2 sequence (Q9Y6L6 1-691): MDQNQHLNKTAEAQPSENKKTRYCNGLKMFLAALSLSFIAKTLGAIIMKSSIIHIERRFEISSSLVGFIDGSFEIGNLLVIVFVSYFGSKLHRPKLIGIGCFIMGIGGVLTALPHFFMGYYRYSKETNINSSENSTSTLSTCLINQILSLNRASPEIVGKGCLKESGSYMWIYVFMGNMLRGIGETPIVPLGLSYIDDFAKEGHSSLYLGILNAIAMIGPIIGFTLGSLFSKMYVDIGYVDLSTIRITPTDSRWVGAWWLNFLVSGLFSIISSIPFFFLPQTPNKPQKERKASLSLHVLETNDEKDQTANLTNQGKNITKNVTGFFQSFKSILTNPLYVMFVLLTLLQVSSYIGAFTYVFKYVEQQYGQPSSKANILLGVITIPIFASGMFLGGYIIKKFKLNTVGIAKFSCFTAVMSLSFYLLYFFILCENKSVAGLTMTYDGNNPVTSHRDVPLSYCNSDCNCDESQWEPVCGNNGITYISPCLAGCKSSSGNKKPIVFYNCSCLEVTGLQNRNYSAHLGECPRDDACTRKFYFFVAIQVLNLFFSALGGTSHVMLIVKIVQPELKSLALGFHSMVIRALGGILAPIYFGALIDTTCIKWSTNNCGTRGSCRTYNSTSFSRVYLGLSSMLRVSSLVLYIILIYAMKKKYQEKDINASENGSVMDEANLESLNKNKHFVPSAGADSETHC
Method in brief: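 HEK293 cells transfected with human OATP1B1 are used to measure the test compound's inhibition of pivastatin uptake into the cells. The IC50 is reported as an estimated value. Results are means of at least two experiments, with experimental error within 20% of the value.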

[8] = Intrinsic clearance in human hepatocytes; assay type: in vitro ADME; conditions: pH 7.4
sPLA2-V = target: T3, sPLA2-V (Homo sapiens, UniProt P39877); assay: sPLA2 inhibition assay using phosphatidylcholine as substrate; assay type: biochemical
T3 sequence (P39877 21-138): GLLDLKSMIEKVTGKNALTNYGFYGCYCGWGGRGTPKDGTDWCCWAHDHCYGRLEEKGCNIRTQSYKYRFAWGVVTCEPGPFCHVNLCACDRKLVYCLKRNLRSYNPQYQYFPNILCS

sPLA2-X = target: T4, sPLA2-X (Homo sapiens, UniProt O15496); assay: as above; assay type: biochemical
T4 sequence (O15496 43-165): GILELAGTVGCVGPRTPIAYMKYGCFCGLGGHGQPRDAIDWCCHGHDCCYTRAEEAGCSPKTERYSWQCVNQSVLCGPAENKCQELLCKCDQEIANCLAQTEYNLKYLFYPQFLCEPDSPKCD

[9] = read-out: plasma ICu,50, plasma sPLA2 IC50 × Fu/100
[10] = read-out: plasma ICu,50, plasma sPLA2 IC50 × Fu/100, NA = not active at maximum tested concentration (25 μM)

Compound: C[C@H](Cc1cccc(-c2cc(Cc3ccccc3)ccc2C(N)=O)c1)C(=O)O [(R)-7]
IC50 [1]: < 14 nM
clearance [2]: 0.552 L/h/kg
toxicological profile [3]: favorable toxicological profile
IC50 [4]: 1 nM
clearance (Pharmacokinetics in rat): 0.06 L/h/kg
clearance (Pharmacokinetics in dog): 0.012 L/h/kg
IC50 [5, 9]: 0.1 nM

LLE (sPLA2-IIa [6]): 2.2
IC50 [5, 10]: 900 nM
Compound: NC(=O)c1ccc(Cc2ccccc2)cc1 [Compound 1, 4-benzylbenzamide]

increase in affinity/potency compared to 1 (sPLA2-IIa [7]): more than 300 fold
Compound: NC(=O)c1ccc(Cc2ccccc2)cc1-c1cccc(CC(=O)O)c1 [Compound 3]

increase in affinity/potency compared to 1 (sPLA2-IIa [7]): 2000 fold
clearance (Pharmacokinetics in rat; Sprague-Dawley): 0.06 L/h/kg
IC50 [5, 9]: 7 nM
IC50 (IKs): > 33300 nM
Compound: NC(=O)c1ccc(Cc2ccccc2)cc1-c1cccc(CCC(=O)O)c1 [Compound 4]

IC50 (human OATP1B1): > 25000 nM
Compound: CC(Cc1cccc(-c2cc(Cc3ccccc3)ccc2C(N)=O)c1)C(=O)O (stereo not shown) [Compound 7]

IC50 [5, 9]: 0.8 nM
Compound: CCC(Cc1cccc(-c2cc(Cc3ccccc3)ccc2C(N)=O)c1)C(=O)O (stereo not shown) [Compound 8]

Compound: NC(=O)c1ccc(Cc2ccccc2)cc1-c1cccc(CC2(C(=O)O)CC2)c1 [Compound 9]
hepatocyte CLint at 1 µM [8]: 21 µL/min/1e6 cells
IC50 (sPLA2-IIa [7]): 18 nM
IC50 (sPLA2-V): 250 nM
IC50 [5, 9]: 0.9 nM
IC50 (sPLA2-X): 580 nM

Compound: CCc1c(C(=O)C(N)=O)c2c(OCC(=O)O)cccc2n1Cc1ccccc1 [varespladib, reference compound]
IC50 [5, 10]: 8 nM
